pKi: −log10 of the molar value. Calls of active or inactive are those of the source. The calls are words filed in the database; no cut-off is given here.
Columns and labels:
[1] = test system: BXPC-3; experiment: Cytotoxicity against human BxPC3 cells during nonproliferating stage assessed as decreased cell death at 100 uM after 18 hrs by crystal violet staining; type: functional, cell-based
How it was run: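 BxPC3 cells seeded at increasing densities (1 × 10^5 to 9 × 10^5) 24 h before treatment with 100 µM sigma-2 agonist. After 18 h, washed, fixed in 4% paraformaldehyde 30 min at 37 °C, crystal violet stained 15 min at 37 °C, and imaged by densitometry. Viability given as percent density relative to DMSO-treated cells.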

[2] = Selectivity ratio of IC50 for guinea pig brain sigma 1 receptor to IC50 for rat liver sigma 2 receptor
How it was run: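 Sigma-1 binding used (+)-[3H]-pentazocine (34 Ci/mmol); sigma-2 binding used [3H]-DTG (30 Ci/mmol), per the Matsumoto et al. method. IC50 taken from six to nine test concentrations in two or three experiments, each in duplicate.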

[3] = Displacement of [3H]-DTG from sigma 2 receptor from rat liver in presence of pantazocine
[4] = test system: BXPC-3; experiment: Drug uptake in human BxPC3 cells assessed as decreased uptake at increasing cell density at 25 nM after 30 min by flow cytometric analysis; type: ADME, cell-based; details: bxpc-3, 0.5 h
How it was run: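 BxPC3 cells seeded at increasing densities to give subconfluent (dividing) through confluent (quiescent) cultures. Next day, cells treated with compound at 25 nM for 30 min at 37 °C, and fluorescence intensity measured by flow cytometry.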

[5] = test system: BXPC-3; experiment: Drug uptake in human BxPC3 cells assessed as decrease drug uptake at 25 nM measured after 60 mins by flow cytometric analysis in presence of caveolin inhibitor Filipin 3; type: ADME, cell-based; details: bxpc-3, 1 h
How it was run: (§1)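 BxPC3 cells pretreated 60 min at 37 °C with phenylarsine oxide (10 µM; clathrin route) or Filipin III (5 µg/mL; caveolin route), or DMSO vehicle, then washed and resuspended in medium. Compound added at 25 nM; mean FL1 fluorescence read by flow cytometry in kinetic mode over 60 min, expressed as percent of maximum signal.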

[6] = target: Sigma non-opioid intracellular receptor 1 (Cavia porcellus, UniProt Q60492); experiment: Displacement of [3H]-pentazocine from sigma 1 receptor from guinea pig brain membrane
[7] = test system: BXPC-3; experiment: Cellular uptake in human BxPC3 cells assessed as decrease drug uptake at 25 nM measured after 60 mins by flow cytometric analysis in presence of clathrin inhibitor phenylarsine oxide; type: ADME, cell-based; details: bxpc-3, 1 h; how it was run: as §1

Sigma non-opioid intracellular receptor 1, sequence (Q60492 whole entry): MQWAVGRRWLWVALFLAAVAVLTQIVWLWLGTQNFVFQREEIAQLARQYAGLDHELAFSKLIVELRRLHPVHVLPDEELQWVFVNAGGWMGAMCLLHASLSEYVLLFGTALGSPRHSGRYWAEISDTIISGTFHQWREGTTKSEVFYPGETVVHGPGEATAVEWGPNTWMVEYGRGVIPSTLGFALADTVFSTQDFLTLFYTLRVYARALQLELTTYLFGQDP

| SMILES | Activity [1] | Ratio Ki [2] | pKi [3] | Drug uptake [4] | Drug uptake [5] [%] | pKi [6] | Drug uptake [7] [%] |
| --- | --- | --- | --- | --- | --- | --- | --- |
| Fc1cccc(F)c1[C@H]1CC[C@@H](N2CCN(C3CCCCC3)CC2)CC1 | inactive | – | – | – | – | – | – |
| O=[N+]([O-])c1ccc(NCCCCCCOc2cccc3c2CCCC3CCCN2CCN(C3CCCCC3)CC2)c2nonc12 (stereo not given) | – | 8 | 7.97 | Not Active | 50 | 7.10 | 69 |
| COc1cccc2c1CCCC2CCCN1CCN(C2CCN(CCCCCCNc3ccc([N+](=O)[O-])c4nonc34)CC2)CC1 (stereo not given) | – | – | 5.76 | – | – | 5.59 | – |
| CN(C)c1cccc2c(S(=O)(=O)NCCCCCCOc3cccc4c3CCCC4CCCN3CCN(C4CCCCC4)CC3)cccc12 (stereo not given) | – | – | 7.68 | – | – | 8.04 | – |
| COc1cccc2c1CCCC2CCCN1CCN(C2CCN(CCCCCCNS(=O)(=O)c3cccc4c(N(C)C)cccc34)CC2)CC1 (stereo not given) | – | – | 5.30 | – | – | < 5.30 | – |
| CN(C)c1cccc2c(S(=O)(=O)NCCOCCOc3cccc4c3CCCC4CCCN3CCN(C4CCCCC4)CC3)cccc12 (stereo not given) | – | – | 7.59 | – | – | 7.70 | – |
| O=[N+]([O-])c1ccc(NCCOCCOc2cccc3c2CCCC3CCCN2CCN(C3CCCCC3)CC2)c2nonc12 (stereo not given) | – | 2.5 | 7.41 | – | – | 7.02 | – |
| COc1cccc2c1CCCC2CCCN1CCN(C2CCCCC2)CC1 (stereo not given) | inactive | – | 9.17 | – | – | – | – |

From ChEMBL document CHEMBL1821615 (J Med Chem, 2011)
